{"source": "ChEMBL document CHEMBL4513216", "about": "“Probing the Open Global Health Chemical Diversity Library for Multistage-Active Starting Points for Next-Generation Antimalarials” (ACS Infect Dis, 2020)"}
{"test": "Toxicity liver stage against HepG2, at 10uM", "assay_type": "cell-based", "set-up": "test concentration 10 uM, cell line HepG2-A16-CD81EGFP", "details": "human, HepG2-A16-CD81EGFP cells; read-out: INHIBITION", "in_short": "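Uninfected HepG2-A16-CD81EGFP cells, 3 × 10^3 per well, 1536-well, plated on prespotted compound at 10 μM final, parasite-free screening media added to match infected plates; puromycin 10 μM positive, DMSO 0.5% negative; run in parallel with 48 h PbLuc assay at 37 °C, 5% CO2; viability by CellTiter-Glo luminescence, normalized to controls.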", "units": {"cytotoxicity at 10 µM": "%"}}
{"molecule": "CCSc1ccc(C(=O)Nc2c(C)nn(C(C)C)c2C)cn1", "cytotoxicity at 10 µM": -24.4}
{"molecule": "CCc1nccn1C1CCCN(C(=O)c2ccc3[nH]cnc3c2)C1", "note": "(stereo unspecified)", "cytotoxicity at 10 µM": -7.66}
{"molecule": "CC(CN1CCN(C)CC1)NC(=O)c1cc(Cl)c2c(c1)OCO2", "note": "(stereo unspecified)", "cytotoxicity at 10 µM": -14}
{"molecule": "CCN(CC)Cc1nc2c(o1)CN(C(=O)c1ccncc1F)C2", "cytotoxicity at 10 µM": -109}
{"molecule": "Cc1cnc(C(=O)N2CCC3(CCCN(c4nncs4)C3)C2)cn1", "note": "(stereo unspecified)", "cytotoxicity at 10 µM": -103}
{"molecule": "c1cncc(CN2CCCC3(COCCN(c4cncnc4)C3)C2)c1", "note": "(stereo unspecified)", "cytotoxicity at 10 µM": -73.3}
{"molecule": "CC1=N[C@@]2(CC[C@@H]3CN(S(=O)(=O)CC(C)C)C[C@@H]32)C(=O)N1CC1CC1", "cytotoxicity at 10 µM": -66.6}
{"molecule": "Cc1cc(N2CCN(C(=O)c3cnn(C(C)C)c3)CC2)cc(C)n1", "cytotoxicity at 10 µM": -15.2}
{"molecule": "CCN(CCO)C[C@@H]1CN(c2cccc(C(F)(F)F)n2)C[C@@H]1CO", "cytotoxicity at 10 µM": 0.855}
{"molecule": "O=C(COCc1ccccc1)N1CCN(Cc2ccccc2F)C(=O)C1", "cytotoxicity at 10 µM": -3.19}
{"molecule": "N[C@H]1CN(C(=O)c2ccccc2OCc2ccccc2)C[C@@H]1C1CC1", "cytotoxicity at 10 µM": -3.57}
{"molecule": "CSCC[C@H](N)C(=O)NCc1cc2n(n1)CCCN(C(=O)N(C)C)C2", "cytotoxicity at 10 µM": 9.8}
{"molecule": "CCN(CC)C(=O)C1CCCN(c2ncnc3oc(C)nc23)C1", "note": "(stereo unspecified)", "cytotoxicity at 10 µM": 1.61}
{"molecule": "COc1ccccc1OC1(C(=O)O)CCN(c2nccnc2OC)CC1", "cytotoxicity at 10 µM": -6.25}
{"molecule": "Cc1cc(C2CCC2)nc(N(C)CCc2ccccn2)n1", "cytotoxicity at 10 µM": -3.09}
{"molecule": "CCCSCC(=O)N1CCCC2(CCC(=O)N(CCc3c[nH]cn3)C2)C1", "note": "(stereo unspecified)", "cytotoxicity at 10 µM": -0.0682}
{"molecule": "C=C(C)COc1ccccc1C(=O)NCCc1nncn1C", "cytotoxicity at 10 µM": -3.06}
{"molecule": "CC(Oc1ccc2c(c1)OCO2)C(=O)N1CCC(c2ncc[nH]2)CC1", "note": "(stereo unspecified)", "cytotoxicity at 10 µM": -2.58}
{"molecule": "Cc1nn(C)c2nc(N(Cc3ccccn3)CC3CCCO3)sc12", "note": "(stereo unspecified)", "cytotoxicity at 10 µM": -1.01}
{"molecule": "Cc1n[nH]c(C)c1Sc1ccccc1NC(=O)CN1CCCC1", "cytotoxicity at 10 µM": -8.7}
{"molecule": "Cc1cc2nc(C(C)C)cc(NCc3ccncc3)n2n1", "cytotoxicity at 10 µM": 2.63}
{"molecule": "CCn1ccnc1CN(C)C(=O)Cn1ccc2ccccc2c1=O", "cytotoxicity at 10 µM": 2.37}
{"molecule": "COc1cccc(CCC2CCCN(C(=O)C3=NN(C)C(=O)CC3)C2)c1", "note": "(stereo unspecified)", "cytotoxicity at 10 µM": -2.06}
{"molecule": "CC(=O)c1cc(CC(=O)NCc2c(F)cccc2F)cs1", "cytotoxicity at 10 µM": -8.51}
{"molecule": "CCCN(C)C(=O)c1ccc2c(c1)[nH]c(=O)n2CCOCC", "cytotoxicity at 10 µM": -30.6}
{"molecule": "Cc1ccc(OC2(C(=O)O)CCN(C(=O)c3ccc(F)cc3)CC2)cn1", "cytotoxicity at 10 µM": -18.1}
{"molecule": "O=C(N[C@@H]1CCNC[C@H]1O)c1ccc(F)c(Cl)c1", "cytotoxicity at 10 µM": -11.1}
{"molecule": "COCCOc1ccc(Cl)c(C(=O)N2CCN(CCO)CC2)n1", "cytotoxicity at 10 µM": -4.33}
{"molecule": "Cc1noc(CN(C)C2CCCN(Cc3noc(C4CC4)n3)C2)n1", "note": "(stereo unspecified)", "cytotoxicity at 10 µM": -2.19}
{"molecule": "O=C(N1CCCC(n2cncn2)C1)C1(c2ccc(Cl)cc2)CCC1", "note": "(stereo unspecified)", "cytotoxicity at 10 µM": -2.11}
{"molecule": "Cc1nc(C2CCCN2CC(=O)NCCOc2cccc(F)c2)no1", "note": "(stereo unspecified)", "cytotoxicity at 10 µM": -16.3}
{"molecule": "COc1c(CNC(c2ccccc2F)c2nccn2C)c(C)nn1C", "note": "(stereo unspecified)", "cytotoxicity at 10 µM": -13.9}
{"molecule": "CCOc1ccccc1OC1CCN(C(=O)c2[nH]nc(C)c2Br)CC1", "cytotoxicity at 10 µM": -8.75}
{"molecule": "CC(=O)c1cccc(OCC(=O)NS(=O)(=O)c2cccs2)c1", "cytotoxicity at 10 µM": -10.5}
{"molecule": "Cc1cnn(CC2CCCCN2C(=O)Cc2ccc(C#N)cc2)c1", "note": "(stereo unspecified)", "cytotoxicity at 10 µM": -7.09}
{"molecule": "CN(C)c1ccc(C(=O)N2CCC(c3n[nH]c(C4CC4)n3)CC2)cc1", "cytotoxicity at 10 µM": -2.42}
{"molecule": "COc1ccccc1OCCNC(=O)N1CCC(n2cncn2)CC1", "cytotoxicity at 10 µM": 1.67}
{"molecule": "CCOc1cccc2c1OCC(C(=O)NS(=O)(=O)c1cncc(Br)c1)=C2", "cytotoxicity at 10 µM": -0.713}
{"molecule": "COc1cn(-c2ccccc2)nc1C(=O)NCCCN1CCCC(C)C1", "note": "(stereo unspecified)", "cytotoxicity at 10 µM": -11.1}
{"molecule": "CCCc1n[nH]c(C2CN(C(=O)c3cc(F)ccc3OC)CCO2)n1", "note": "(stereo unspecified)", "cytotoxicity at 10 µM": -5.58}
{"molecule": "CC(=O)N(Cc1ncc(C(C)C)o1)C1CCN(Cc2nccn2C)C1", "note": "(stereo unspecified)", "cytotoxicity at 10 µM": -3.81}
{"molecule": "Cc1nc(C)n(CC2CCCN(Cc3cccc(C#N)c3)C2)n1", "note": "(stereo unspecified)", "cytotoxicity at 10 µM": -16}
{"molecule": "COc1ccccc1C(O)CNC(=O)Nc1ncccc1C", "note": "(stereo unspecified)", "cytotoxicity at 10 µM": -8.65}
{"molecule": "CC(C)c1noc(CCC(=O)NCC2CCOC2)n1", "note": "(stereo unspecified)", "cytotoxicity at 10 µM": 4.57}
{"molecule": "Cc1cnc(CN(C)C2CCN(Cc3ccccc3C#N)C2)o1", "note": "(stereo unspecified)", "cytotoxicity at 10 µM": 1.08}
{"molecule": "COCCc1noc(CN2CCCC2c2c(C)nn(C)c2C)n1", "note": "(stereo unspecified)", "cytotoxicity at 10 µM": -5.73}
{"molecule": "FC(F)(F)Cn1ccnc1CN1CCOC(Cn2cccn2)C1", "note": "(stereo unspecified)", "cytotoxicity at 10 µM": 0.0962}
{"molecule": "Cc1nn(C)c(Cl)c1C1CCCN1CC(=O)NCc1ccccn1", "note": "(stereo unspecified)", "cytotoxicity at 10 µM": -2.07}
{"molecule": "Cc1ccc(-c2ncc(C(=O)NCCNc3ncccn3)s2)c(C)c1", "cytotoxicity at 10 µM": -9.12}
{"molecule": "Cc1cnn(CC2CN(Cc3nc(-c4ccoc4)no3)CCO2)c1", "note": "(stereo unspecified)", "cytotoxicity at 10 µM": -9.63}
{"molecule": "CC(C)c1nnc(NC(=O)NCc2ccc(CO)c(F)c2)s1", "cytotoxicity at 10 µM": 6.54}
{"molecule": "CN(C)C(=O)CO[C@H]1CN(Cc2ccccc2)[C@@H]2CCCO[C@H]12", "cytotoxicity at 10 µM": -8.1}
{"molecule": "CCCC(=O)N1CCOC2(COCCN(CC(=O)NC)C2)C1", "note": "(stereo unspecified)", "cytotoxicity at 10 µM": -3.58}
{"molecule": "COc1cccc(-c2n[nH]cc2CNC2CCN(C3CC3)CC2)c1", "cytotoxicity at 10 µM": -3.78}
{"molecule": "Cc1ccc(CN2Cc3c(C(=O)N4CCN(C)CC4)nn(C)c3C2)s1", "cytotoxicity at 10 µM": -6.77}
{"molecule": "COCCC(=O)NCC1CCC(C(c2ccccn2)N(C)C)CC1", "note": "(stereo unspecified)", "cytotoxicity at 10 µM": 11.5}
